In ChEMBL document CHEMBL4513216, “Probing the Open Global Health Chemical Diversity Library for Multistage-Active Starting Points for Next-Generation Antimalarials” (ACS Infect Dis, 2020):

Assay: Toxicity liver stage against HepG2, at 10uM
Assay type: cell-based
Set-up: test concentration 10 uM, cell line HepG2-A16-CD81EGFP
Conditions: human, HepG2-A16-CD81EGFP cells; read-out: INHIBITION
Method in brief: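 Uninfected HepG2-A16-CD81EGFP cells, 3 × 10^3 per well, 1536-well, plated on prespotted compound at 10 μM final, parasite-free screening media added to match infected plates; puromycin 10 μM positive, DMSO 0.5% negative; run in parallel with 48 h PbLuc assay at 37 °C, 5% CO2; viability by CellTiter-Glo luminescence, normalized to controls.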

Row | SMILES | cytotoxicity at 10 µM [%]
1 | Cc1cn([C@H]2CCNC[C@]2(C)O)c(=O)[nH]c1=O | -6.22
2 | COCc1ncc(-c2nccn2CCN(C)C)cn1 | 0.126
3 | Cc1cnc(CNC(=O)[C@@]23CCO[C@@H]2CCNC3)cn1 | -108
4 | CN(Cc1cccc(O)c1)CC1CCCN(CCc2ccc(Cl)cc2)C1 (stereo not given) | 6.22
5 | c1csc(CN2CCC3(CCOCC3COCC3CC3)CC2)n1 (stereo not given) | 5.02
6 | Cc1nc(N(CCC(N)=O)Cc2ccccc2)c2nc(C)oc2n1 | -3.86
7 | OC(CN(Cc1ccccc1)Cc1ccon1)c1ccco1 (stereo not given) | 4.42
8 | COc1ccc(CCN(C)C(=O)c2cc(C(C)=O)c[nH]2)cc1OC | 5.38
9 | COCCn1ccc2cc(C(=O)NC3CCOC(C)(C)C3)ccc21 (stereo not given) | -0.508
10 | CC(=O)N1CCOCC2(C1)CN(S(C)(=O)=O)CCO2 (stereo not given) | 2.84
11 | N#Cc1ncn(CCS(=O)(=O)c2ccc(Cl)cc2)n1 | -6.74
12 | O=C(NN1CCCc2ccccc21)c1c[nH]c(=O)[nH]1 | 8.73
13 | Cc1nnc(N2CCOC(C)(C(=O)NC3CCCC3)C2)c2ccccc12 (stereo not given) | 7.92
14 | CSc1ccc(C(CNC(=O)C2CC2)N2CCc3sccc3C2)cc1 (stereo not given) | -5.31
15 | O=S(=O)(Cc1ccccc1)c1nnc(N2CCCC2)s1 | -6.27
16 | COc1cccc(CNCc2cccc(Cl)c2)c1O | 1.29
17 | Cc1cnn(CC(C)NCc2cc(=O)n3cc(C)ccc3n2)c1 (stereo not given) | 3.89
18 | Cc1cc(F)ccc1CCNC(=O)NCC(C)N1CCOCC1 (stereo not given) | -1.35
19 | Cc1ccnc(N2CCC(OCCN3CCCCC3)C2)n1 (stereo not given) | -49.4
20 | CCc1ccc(CN2CCN(c3ccc(Cl)nn3)CC2)nc1 | -2.98
21 | Cc1c(Cl)c(C(F)(F)F)nn1C(C)C(=O)NC1CCN(C)CC1 (stereo not given) | -3.13
22 | Cc1occc1C(=O)N1CCO[C@H]2[C@H](OCc3ccccn3)CC[C@@H]21 | -104
23 | CCC(CNC(=O)c1ccc(Br)o1)N1CCc2ccccc2C1 (stereo not given) | -20.5
24 | Cc1cnn(CC(C)NCc2ccc(OCc3cccnc3)cc2)c1 (stereo not given) | -1.07
25 | Cc1nnc(NC(=O)CN2CCc3nn(C)c(=O)cc3C2)s1 | -6.18
26 | CC(C)(C)CCNc1nccc(-c2c[nH][nH]c2=O)n1 | -5.25
27 | O=C(c1cc[nH]n1)N1CC[C@@H]2CN(Cc3ccccc3)S(=O)(=O)[C@@H]2CC1 | 4.35
28 | CNC(=O)NC(=O)CSc1ccc2c(c1)CCC2 | 19.6

Row | SMILES | cytotoxicity at 10 µM [%]
29 | COc1cccc(CC2CN(C3CCC3)CCO2)c1 (stereo not given) | 0.388
30 | CCc1cc(O)n2nc(C3CCN(C(=O)c4ccncc4)CC3)cc2n1 | 3.51
31 | CC(CNC(=O)Nc1cn[nH]c1)N1CCc2ccccc2C1 (stereo not given) | -0.289
32 | CN1CCC(Oc2ccc(NC(=O)c3cccc(Cl)c3)cc2)CC1 | -8.45
33 | CC(C)c1nnc2n1CCN(Cc1cc(Cl)c3c(c1)OCCO3)C2 | 0.549
34 | O=C(COC1CCCCC1)Nc1ccn(Cc2ccccn2)n1 | 0.38
35 | CC(C)CCN1C[C@@H]2C[C@H](C(=O)Nc3cccnc3)[C@H](C1)O2 | -82.5
36 | CN1C(=O)c2cccc(NC(=O)c3ccc4c(c3)OCCO4)c2C1=O | 4.02
37 | CNS(=O)(=O)CC(=O)N1CCC(c2ccc(F)c(F)c2)CC1 | 0.696
38 | C[C@]1(O)CCN(Cc2c[nH]cn2)C[C@@H]1Oc1cccc(F)c1 | -5.72
39 | CN(Cc1ccc(F)cc1)S(=O)(=O)N1CCOCC1 | 2.35
40 | CCC1CN(C(=O)c2ccccc2C(C)=O)CCN1C(C)C (stereo not given) | 0.684
41 | CC(Cn1cccn1)NC(=O)NCc1ccc(S(C)(=O)=O)cc1 (stereo not given) | 3.64
42 | Cc1cc(OC(F)F)c(C(=O)N2CCN(C3CC3)CC2)s1 | 9.05
43 | CCN(CC)C(=O)CNC(=O)N1CCC(c2ccc(OC)cc2)C1 (stereo not given) | -5.51
44 | CCC(Oc1ccccc1)c1nn2c(CN(CC)CC)nnc2s1 (stereo not given) | 4.91
45 | CN1CCOC(C(=O)Nc2ccc3c(c2)nc(C2CC2)n3C)C1 (stereo not given) | -5.5
46 | CCc1nc(C2CCCN2CC(=O)N2CCc3ccccc32)no1 (stereo not given) | -11.2
47 | Cc1cc(NC(=O)N2CCCC2C(=O)NC2CC2)c2ncccc2c1 (stereo not given) | -2.43
48 | Cc1ccc(OCC(=O)N2C[C@@H]3CN(C)CCO[C@@H]3C2)cc1 | -0.204
49 | CS(=O)(=O)c1ccc(-c2nc(C(=O)N3CCCC3)n3ccccc23)cc1 | 6
50 | Cn1c(CC2CCS(=O)(=O)C2)nnc1SCCOc1cccc(Cl)c1 (stereo not given) | 14.4
51 | Cc1n[nH]c(C2CN(CC(=O)NCc3ccco3)CCO2)n1 (stereo not given) | 23
52 | CNC(=O)[C@@H]1[C@H]2CN(Cc3ccccn3)CCN2C[C@H]1c1ccccc1 | 3.38
53 | Cc1nc[nH]c1C(=O)N1CCCC2(C1)C(=O)N(C)c1ccccc12 (stereo not given) | -6.01
54 | CS(=O)(=O)NCC1CCCCN1Cc1ccccc1C#N (stereo not given) | -11.5
55 | Cc1noc(CN(C)CC2CCN(CCO)CC2)n1 | 5.82
